Measurements pooled from the literature.
Organism: Mycobacterium tuberculosis
Observed: microbial growth

Structure (SMILES)	technique	strain	time	MIC
CC(C)=CCC/C(C)=C/COCCOC1C2CC3CC(C2)CC1C3 (centres unmarked)				50 µg/mL
Cc1c(Cc2ccc(Cl)cc2)c(=O)n2c([nH]c3ccccc32)c1C#N	broth dilution	H37RV		1 µg/mL
COC(=O)c1cc(-c2cccc(NC(=O)Nc3ccccc3C)c2)on1		ATCC27294 H37RV	7 days	2 µg/mL
CO[C@H]1/C=C/O[C@@]2(C)Oc3c(C)c(O)c4c(O)c(c(/C=N/N5CCN(C)CC5)c(O)c4c3C2=O)NC(=O)/C(C)=C\C=C\[C@H](C)[C@H](O)[C@@H](C)[C@@H](O)[C@@H](C)[C@H](OC(C)=O)[C@@H]1C	broth dilution			0.4 µg/mL
CC1SC2(CCCC2)N(NC(=O)c2[nH]c3ccc(Cl)cc3c2-c2ccccc2)C1=O (centres unmarked)		ATCC27294 H37RV		250 µM
O=C1NN=C(N=Cc2ccccc2O)C1=NNn1c(-c2ccccc2)nc2ccccc2c1=O	resazurin	H37RV		13.8 µM
COC(=O)c1cc(-c2cccc(NC(=O)Nc3ccc(Cl)c(C(F)(F)F)c3)c2)on1		ATCC27294 H37RV	7 days	> 64 µg/mL
Cc1ccc(C)n1-c1ccc(-c2nnc(-c3ccccc3[N+](=O)[O-])[nH]2)cc1	broth dilution	H37RV	21 days	16 µg/mL
CN(CC[C@H](N)CC(=O)N[C@H]1C=C[C@H](n2ccc(N)nc2=O)O[C@@H]1C(=O)O)C(=N)N		H37RA		> 50 µM
CO[C@H]1/C=C/O[C@@]2(C)Oc3c(C)c(O)c4c(O)c(c(/C=N/N5CCN(C)CC5)c(O)c4c3C2=O)NC(=O)/C(C)=C\C=C\[C@H](C)[C@H](O)[C@@H](C)[C@@H](O)[C@@H](C)[C@H](OC(C)=O)[C@@H]1C	resazurin	H37RV	14 days	0.075 µM
COC(=O)c1cc(-c2cccc(NC(=S)Nc3ccc(C#N)cc3)c2)on1		ATCC27294 H37RV	7 days	2 µg/mL
O=[N+]([O-])c1cn2c(n1)OC[C@@H](OCc1ccc(N3CCCCC3)nc1)C2		H37RV		0.4 to 0.8 µg/mL
COC(=O)c1cc(-c2cccc(NC(=O)Nc3cc(Cl)ccc3Cl)c2)on1		ATCC27294 H37RV	7 days	2 µg/mL
C[C@H]1c2cccc(O)c2C(=O)C2=C(O)[C@]3(O)C(=O)C(C(N)=O)=C(O)[C@@H](N(C)C)[C@@H]3[C@@H](O)[C@@H]21	resazurin	H37RA	14 days	1 µg/mL
NNC(=O)c1ccncc1		ATCC27294 H37RV		0.05 µg/mL
O=C1C(=NNc2nc(-c3ccccc3)cs2)C(N=Cc2ccc(Cl)cc2)=NN1c1ccccc1	resazurin	H37RV		25 µg/mL
Cc1ccc2nc(C)c(C(=O)NCc3cccc(S(F)(F)(F)(F)F)c3)n2c1		H37RV	5 days	0.2 µM
COC(=O)c1cc(-c2cccc(NC(=S)Nc3ccc(Cl)cc3)c2)on1		ATCC27294 H37RV	7 days	1 µg/mL
CC1CCCC2(C1)SC(C)C(=O)N2NC(=O)c1[nH]c2ccc(Cl)cc2c1-c1ccccc1 (centres unmarked)		ATCC27294 H37RV		500 µM
CCCCCCC/C=C\[C@H](O)C#CC#C[C@@H](O)CC	resazurin	ATCC27294 H37RV	7 days	50.2 µg/mL
